Experimental data published in ChEMBL document CHEMBL5058577, “EUbOPEN Chemogenomics Library 2 (Multiplex)” (2022).

Test system: U2OS
Experiment: Multiplex assay against U2OS
Type: toxicity, cell-based
Conditions: human
In short: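 Hoechst33342, BioTracker Green Microtubule Cytoskeleton Dye, MitoTracker Red and Annexin V Alexa Fluor 680 were added to live cells at seeding, and imaging on a CQ1 microscope at 37°C and 5% CO2 followed compound addition. Gating by CellPathfinder machine learning separated cells into Hoechst high-intensity objects or normal cells, then normal cells into healthy, pyknosed or fragmented nuclei, then pyknosed cells into mitotic or apoptotic. Per cents of healthy-nucleus cells are reported for the tubulin, mitochondrial-mass and membrane-permeability phenotypes.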

[1] = 12 h, 1 µM, compound concentration 1 uM, replicate 1
[2] = 12 h, 1 µM, compound concentration 1 uM, replicate 2
[3] = 12 h, 10 µM, compound concentration 10 uM, replicate 1
[4] = 12 h, 10 µM, compound concentration 10 uM, replicate 2
[5] = 24 h, 1 µM, compound concentration 1 uM, replicate 1
[6] = 24 h, 1 µM, compound concentration 1 uM, replicate 2
[7] = 24 h, 10 µM, compound concentration 10 uM, replicate 1
[8] = 24 h, 10 µM, compound concentration 10 uM, replicate 2
[9] = 48 h, 1 µM, compound concentration 1 uM, replicate 1
[10] = 48 h, 1 µM, compound concentration 1 uM, replicate 2
[11] = 48 h, 10 µM, compound concentration 10 uM, replicate 1
[12] = 48 h, 10 µM, compound concentration 10 uM, replicate 2

## Cl.NCCc1ccc(O)c(O)c1 [DOPAMINE HYDROCHLORIDE]
[1]
  Population Apoptotic (%): 100%
  Population Fragmented Nuclei (%): 23%
  Population Healthy Nuclei (%): 67%
  Population Hoechst High Intensity Objects (%): 3%
  Population Membrane Permeable-Phenotype (%): 5%
  Population Mitochondria Different-Phenotype (%): 1%
  Population Mitotic Cells (%): 0%
  Population Normal (%): 96%
  Population Pyknosed Nuclei (%): 9%
  Population Tubulin-Different-Phenotype (%): 2%
  Total Cell Count: 237
[2]
  Population Apoptotic (%): 83%
  Population Fragmented Nuclei (%): 15%
  Population Healthy Nuclei (%): 72%
  Population Hoechst High Intensity Objects (%): 1%
  Population Membrane Permeable-Phenotype (%): 8%
  Population Mitochondria Different-Phenotype (%): 2%
  Population Mitotic Cells (%): 16%
  Population Normal (%): 98%
  Population Pyknosed Nuclei (%): 11%
  Population Tubulin-Different-Phenotype (%): 5%
  Total Cell Count: 104
[3]
  Population Apoptotic (%): 80%
  Population Fragmented Nuclei (%): 21%
  Population Healthy Nuclei (%): 65%
  Population Hoechst High Intensity Objects (%): 3%
  Population Membrane Permeable-Phenotype (%): 2%
  Population Mitochondria Different-Phenotype (%): 1%
  Population Mitotic Cells (%): 20%
  Population Normal (%): 96%
  Population Pyknosed Nuclei (%): 12%
  Population Tubulin-Different-Phenotype (%): 1%
  Total Cell Count: 204
[4]
  Population Apoptotic (%): 75%
  Population Fragmented Nuclei (%): 18%
  Population Healthy Nuclei (%): 76%
  Population Hoechst High Intensity Objects (%): 0%
  Population Membrane Permeable-Phenotype (%): 4%
  Population Mitotic Cells (%): 25%
  Population Normal (%): 100%
  Population Pyknosed Nuclei (%): 4%
  Total Cell Count: 95
[5]
  Population Apoptotic (%): 90%
  Population Fragmented Nuclei (%): 18%
  Population Healthy Nuclei (%): 69%
  Population Hoechst High Intensity Objects (%): 4%
  Population Membrane Permeable-Phenotype (%): 7%
  Population Mitochondria Different-Phenotype (%): 2%
  Population Mitotic Cells (%): 10%
  Population Normal (%): 95%
  Population Pyknosed Nuclei (%): 11%
  Population Tubulin-Different-Phenotype (%): 5%
  Total Cell Count: 263
[6]
  Population Apoptotic (%): 80%
  Population Fragmented Nuclei (%): 14%
  Population Healthy Nuclei (%): 77%
  Population Hoechst High Intensity Objects (%): 1%
  Population Membrane Permeable-Phenotype (%): 4%
  Population Mitochondria Different-Phenotype (%): 1%
  Population Mitotic Cells (%): 20%
  Population Normal (%): 98%
  Population Pyknosed Nuclei (%): 7%
  Population Tubulin-Different-Phenotype (%): 2%
  Total Cell Count: 132
[7]
  Population Apoptotic (%): 92%
  Population Fragmented Nuclei (%): 18%
  Population Healthy Nuclei (%): 70%
  Population Hoechst High Intensity Objects (%): 2%
  Population Membrane Permeable-Phenotype (%): 4%
  Population Mitochondria Different-Phenotype (%): 0%
  Population Mitotic Cells (%): 8%
  Population Normal (%): 97%
  Population Pyknosed Nuclei (%): 10%
  Population Tubulin-Different-Phenotype (%): 1%
  Total Cell Count: 245
[8]
  Population Apoptotic (%): 87%
  Population Fragmented Nuclei (%): 15%
  Population Healthy Nuclei (%): 77%
  Population Hoechst High Intensity Objects (%): 0%
  Population Membrane Permeable-Phenotype (%): 1%
  Population Mitotic Cells (%): 12%
  Population Normal (%): 99%
  Population Pyknosed Nuclei (%): 7%
  Total Cell Count: 111
[9]
  Population Apoptotic (%): 90%
  Population Fragmented Nuclei (%): 17%
  Population Healthy Nuclei (%): 70%
  Population Hoechst High Intensity Objects (%): 2%
  Population Membrane Permeable-Phenotype (%): 5%
  Population Mitochondria Different-Phenotype (%): 3%
  Population Mitotic Cells (%): 9%
  Population Normal (%): 97%
  Population Pyknosed Nuclei (%): 11%
  Population Tubulin-Different-Phenotype (%): 4%
  Total Cell Count: 363
[10]
  Population Apoptotic (%): 89%
  Population Fragmented Nuclei (%): 14%
  Population Healthy Nuclei (%): 73%
  Population Membrane Permeable-Phenotype (%): 7%
  Population Mitochondria Different-Phenotype (%): 4%
  Population Mitotic Cells (%): 10%
  Population Tubulin-Different-Phenotype (%): 3%
  Total Cell Count: 172
[11]
  Population Apoptotic (%): 85%
  Population Fragmented Nuclei (%): 18%
  Population Healthy Nuclei (%): 66%
  Population Hoechst High Intensity Objects (%): 2%
  Population Membrane Permeable-Phenotype (%): 7%
  Population Mitochondria Different-Phenotype (%): 3%
  Population Mitotic Cells (%): 14%
  Population Normal (%): 97%
  Population Pyknosed Nuclei (%): 14%
  Population Tubulin-Different-Phenotype (%): 5%
  Total Cell Count: 338
[12]
  Population Apoptotic (%): 100%
  Population Fragmented Nuclei (%): 14%
  Population Healthy Nuclei (%): 76%
  Population Hoechst High Intensity Objects (%): 1%
  Population Membrane Permeable-Phenotype (%): 2%
  Population Mitochondria Different-Phenotype (%): 2%
  Population Mitotic Cells (%): 0%
  Population Normal (%): 98%
  Population Pyknosed Nuclei (%): 8%
  Population Tubulin-Different-Phenotype (%): 2%
  Total Cell Count: 179
